Experimental data: ChEMBL document CHEMBL2203081 (Bioorg Med Chem Lett, 2012)

Tests used:
[1] = target: Casein kinase I isoform gamma-3 (Homo sapiens) (UniProt Q9Y6M4); test: Inhibition of CSNK1G3 assessed as residual activity at 10 uM relative to control
Summary of the method: (§1)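 Competition kinase-binding assay (KINOMEscan) across a non-redundant panel of 329 kinases beyond the radiometric panel; residual binding expressed relative to control.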

[2] = target: Casein kinase I isoform epsilon (Homo sapiens) (UniProt P49674); test: Inhibition of CSNK1E assessed as residual activity at 10 uM relative to control; summary of the method: as §1
[3] = target: Casein kinase I isoform delta (Homo sapiens) (UniProt P48730); test: Inhibition of CSNK1D assessed as residual activity at 10 uM relative to control; summary of the method: as §1
Sequence of Casein kinase I isoform delta (Homo sapiens) (P48730 whole entry, looked up, canonical isoform): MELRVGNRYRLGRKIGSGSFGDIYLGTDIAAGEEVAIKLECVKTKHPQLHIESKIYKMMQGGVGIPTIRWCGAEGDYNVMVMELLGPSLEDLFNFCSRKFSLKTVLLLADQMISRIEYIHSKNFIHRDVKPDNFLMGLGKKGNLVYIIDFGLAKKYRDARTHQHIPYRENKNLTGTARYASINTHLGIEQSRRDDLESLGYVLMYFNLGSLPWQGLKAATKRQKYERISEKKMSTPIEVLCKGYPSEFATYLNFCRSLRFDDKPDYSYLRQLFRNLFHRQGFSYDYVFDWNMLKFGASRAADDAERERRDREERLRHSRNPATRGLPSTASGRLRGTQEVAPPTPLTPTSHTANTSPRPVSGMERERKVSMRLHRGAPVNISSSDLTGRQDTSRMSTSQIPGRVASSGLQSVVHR

[4] = target: Cyclin-dependent kinase 11B (Homo sapiens) (UniProt P21127); test: Inhibition of CDC2L1 assessed as residual activity at 10 uM relative to control
Sequence of Cyclin-dependent kinase 11B (Homo sapiens) (P21127 whole entry): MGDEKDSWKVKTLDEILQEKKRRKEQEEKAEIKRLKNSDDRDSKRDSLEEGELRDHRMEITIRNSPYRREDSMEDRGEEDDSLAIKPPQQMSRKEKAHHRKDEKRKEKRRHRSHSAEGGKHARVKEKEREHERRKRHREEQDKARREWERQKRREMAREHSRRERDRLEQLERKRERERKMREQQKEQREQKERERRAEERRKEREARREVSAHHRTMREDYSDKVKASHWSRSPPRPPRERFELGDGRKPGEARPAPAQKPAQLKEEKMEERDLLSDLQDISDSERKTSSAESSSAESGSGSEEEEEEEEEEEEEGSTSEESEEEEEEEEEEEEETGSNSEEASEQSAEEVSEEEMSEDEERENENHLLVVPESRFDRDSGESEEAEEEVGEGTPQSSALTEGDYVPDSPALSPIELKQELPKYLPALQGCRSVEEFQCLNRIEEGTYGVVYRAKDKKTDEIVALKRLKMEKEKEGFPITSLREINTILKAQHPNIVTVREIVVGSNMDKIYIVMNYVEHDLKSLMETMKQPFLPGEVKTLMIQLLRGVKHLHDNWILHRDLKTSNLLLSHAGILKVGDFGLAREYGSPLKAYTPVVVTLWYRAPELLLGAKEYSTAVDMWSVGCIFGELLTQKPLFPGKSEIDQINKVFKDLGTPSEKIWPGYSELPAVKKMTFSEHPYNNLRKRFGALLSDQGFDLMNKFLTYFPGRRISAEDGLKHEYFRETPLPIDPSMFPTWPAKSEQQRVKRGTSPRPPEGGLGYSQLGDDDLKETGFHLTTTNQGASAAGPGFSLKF

[5] = target: T1, Mitogen-activated protein kinase kinase kinase 7 (Homo sapiens) (UniProt O43318); test: Inhibition of TAK1 assessed as residual activity at 10 uM relative to control
T1 sequence (whole entry): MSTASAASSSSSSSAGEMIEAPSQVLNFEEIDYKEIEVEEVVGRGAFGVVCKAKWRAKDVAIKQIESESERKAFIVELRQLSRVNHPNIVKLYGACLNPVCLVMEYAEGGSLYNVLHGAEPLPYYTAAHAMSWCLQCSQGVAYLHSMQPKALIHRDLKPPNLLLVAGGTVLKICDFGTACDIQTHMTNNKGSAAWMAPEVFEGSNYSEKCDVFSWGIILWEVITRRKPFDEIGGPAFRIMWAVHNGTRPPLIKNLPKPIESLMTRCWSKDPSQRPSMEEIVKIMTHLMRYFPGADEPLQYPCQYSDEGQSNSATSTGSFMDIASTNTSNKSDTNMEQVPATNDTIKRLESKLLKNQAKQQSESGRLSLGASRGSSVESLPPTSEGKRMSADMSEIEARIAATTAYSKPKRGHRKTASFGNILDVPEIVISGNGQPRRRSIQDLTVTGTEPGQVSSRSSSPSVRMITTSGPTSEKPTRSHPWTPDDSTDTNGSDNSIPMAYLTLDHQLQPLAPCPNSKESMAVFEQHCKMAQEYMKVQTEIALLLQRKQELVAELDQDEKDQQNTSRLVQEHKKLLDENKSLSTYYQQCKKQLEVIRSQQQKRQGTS

[6] = target: Ephrin type-B receptor 4 (Homo sapiens) (UniProt P54760); test: Inhibition of EPH-B4 assessed as residual activity at 1 uM
Sequence of Ephrin type-B receptor 4 (Homo sapiens) (P54760 whole entry): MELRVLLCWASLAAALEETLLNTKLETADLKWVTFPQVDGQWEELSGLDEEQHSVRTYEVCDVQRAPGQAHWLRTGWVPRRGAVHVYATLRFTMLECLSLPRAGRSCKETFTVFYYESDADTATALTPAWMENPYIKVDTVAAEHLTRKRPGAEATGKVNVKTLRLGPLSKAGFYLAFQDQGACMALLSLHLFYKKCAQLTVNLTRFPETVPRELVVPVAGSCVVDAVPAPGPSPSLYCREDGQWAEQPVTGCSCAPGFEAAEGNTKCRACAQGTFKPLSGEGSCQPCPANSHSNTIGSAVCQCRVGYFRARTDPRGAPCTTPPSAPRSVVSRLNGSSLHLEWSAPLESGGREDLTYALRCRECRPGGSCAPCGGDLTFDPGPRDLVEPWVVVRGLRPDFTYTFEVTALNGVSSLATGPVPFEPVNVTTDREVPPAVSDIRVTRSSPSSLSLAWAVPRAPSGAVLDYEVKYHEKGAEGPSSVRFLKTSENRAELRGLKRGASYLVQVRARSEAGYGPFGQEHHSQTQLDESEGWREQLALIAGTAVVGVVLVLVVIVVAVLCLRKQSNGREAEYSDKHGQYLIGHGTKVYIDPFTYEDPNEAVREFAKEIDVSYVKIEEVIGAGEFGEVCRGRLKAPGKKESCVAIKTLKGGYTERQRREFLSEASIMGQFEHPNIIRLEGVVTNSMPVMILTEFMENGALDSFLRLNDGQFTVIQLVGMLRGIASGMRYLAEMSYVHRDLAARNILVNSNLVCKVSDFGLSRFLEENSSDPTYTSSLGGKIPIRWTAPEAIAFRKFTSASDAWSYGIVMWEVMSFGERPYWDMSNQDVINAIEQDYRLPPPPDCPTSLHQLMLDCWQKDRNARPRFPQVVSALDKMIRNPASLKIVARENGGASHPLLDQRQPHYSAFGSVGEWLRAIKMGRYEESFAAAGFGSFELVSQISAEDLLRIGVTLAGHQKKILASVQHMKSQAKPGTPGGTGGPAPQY
Summary of the method: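 Standard radioactivity-based enzymatic kinase assays on a 131-kinase panel run by the Dundee profiling service; residual kinase activity recorded.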

[7] = target: RAC-gamma serine/threonine-protein kinase (Homo sapiens) (UniProt Q9Y243); test: Inhibition of AKT3 assessed as residual activity at 10 uM relative to control
Sequence of RAC-gamma serine/threonine-protein kinase (Homo sapiens) (Q9Y243 whole entry): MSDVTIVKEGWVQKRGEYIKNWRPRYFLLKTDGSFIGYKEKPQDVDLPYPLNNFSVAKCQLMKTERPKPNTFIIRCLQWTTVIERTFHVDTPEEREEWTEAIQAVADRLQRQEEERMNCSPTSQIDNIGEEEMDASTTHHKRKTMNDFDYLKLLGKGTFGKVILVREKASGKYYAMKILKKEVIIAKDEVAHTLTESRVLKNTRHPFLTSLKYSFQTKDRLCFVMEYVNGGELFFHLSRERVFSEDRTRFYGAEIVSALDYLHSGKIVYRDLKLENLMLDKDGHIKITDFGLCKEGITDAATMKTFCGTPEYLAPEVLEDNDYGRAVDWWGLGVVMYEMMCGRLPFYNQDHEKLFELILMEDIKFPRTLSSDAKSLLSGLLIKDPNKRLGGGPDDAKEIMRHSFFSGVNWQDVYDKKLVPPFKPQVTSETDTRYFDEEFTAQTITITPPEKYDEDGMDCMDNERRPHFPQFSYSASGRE

[8] = target: Atypical kinase COQ8B, mitochondrial (Homo sapiens) (UniProt Q96D53); test: Inhibition of ADCK4 assessed as residual activity at 10 uM relative to control
Sequence of Atypical kinase COQ8B, mitochondrial (Homo sapiens) (Q96D53 whole entry): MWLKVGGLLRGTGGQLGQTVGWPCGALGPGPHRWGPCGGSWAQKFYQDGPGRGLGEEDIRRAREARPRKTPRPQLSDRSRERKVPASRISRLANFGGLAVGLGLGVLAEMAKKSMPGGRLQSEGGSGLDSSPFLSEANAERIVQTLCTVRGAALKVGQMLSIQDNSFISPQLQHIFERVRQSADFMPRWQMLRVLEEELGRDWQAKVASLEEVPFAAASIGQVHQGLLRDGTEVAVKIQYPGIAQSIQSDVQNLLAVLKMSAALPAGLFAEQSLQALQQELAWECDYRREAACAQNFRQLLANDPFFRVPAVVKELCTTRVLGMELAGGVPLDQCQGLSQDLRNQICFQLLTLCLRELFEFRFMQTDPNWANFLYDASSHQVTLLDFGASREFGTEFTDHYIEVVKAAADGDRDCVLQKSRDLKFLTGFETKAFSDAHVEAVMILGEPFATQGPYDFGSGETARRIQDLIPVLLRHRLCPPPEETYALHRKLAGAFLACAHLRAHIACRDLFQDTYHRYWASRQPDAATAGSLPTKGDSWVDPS

[9] = target: Serine/threonine-protein kinase N2 (Homo sapiens) (UniProt Q16513); test: Inhibition of PRK2 assessed as residual activity at 10 uM
Sequence of Serine/threonine-protein kinase N2 (Homo sapiens) (Q16513 whole entry, looked up): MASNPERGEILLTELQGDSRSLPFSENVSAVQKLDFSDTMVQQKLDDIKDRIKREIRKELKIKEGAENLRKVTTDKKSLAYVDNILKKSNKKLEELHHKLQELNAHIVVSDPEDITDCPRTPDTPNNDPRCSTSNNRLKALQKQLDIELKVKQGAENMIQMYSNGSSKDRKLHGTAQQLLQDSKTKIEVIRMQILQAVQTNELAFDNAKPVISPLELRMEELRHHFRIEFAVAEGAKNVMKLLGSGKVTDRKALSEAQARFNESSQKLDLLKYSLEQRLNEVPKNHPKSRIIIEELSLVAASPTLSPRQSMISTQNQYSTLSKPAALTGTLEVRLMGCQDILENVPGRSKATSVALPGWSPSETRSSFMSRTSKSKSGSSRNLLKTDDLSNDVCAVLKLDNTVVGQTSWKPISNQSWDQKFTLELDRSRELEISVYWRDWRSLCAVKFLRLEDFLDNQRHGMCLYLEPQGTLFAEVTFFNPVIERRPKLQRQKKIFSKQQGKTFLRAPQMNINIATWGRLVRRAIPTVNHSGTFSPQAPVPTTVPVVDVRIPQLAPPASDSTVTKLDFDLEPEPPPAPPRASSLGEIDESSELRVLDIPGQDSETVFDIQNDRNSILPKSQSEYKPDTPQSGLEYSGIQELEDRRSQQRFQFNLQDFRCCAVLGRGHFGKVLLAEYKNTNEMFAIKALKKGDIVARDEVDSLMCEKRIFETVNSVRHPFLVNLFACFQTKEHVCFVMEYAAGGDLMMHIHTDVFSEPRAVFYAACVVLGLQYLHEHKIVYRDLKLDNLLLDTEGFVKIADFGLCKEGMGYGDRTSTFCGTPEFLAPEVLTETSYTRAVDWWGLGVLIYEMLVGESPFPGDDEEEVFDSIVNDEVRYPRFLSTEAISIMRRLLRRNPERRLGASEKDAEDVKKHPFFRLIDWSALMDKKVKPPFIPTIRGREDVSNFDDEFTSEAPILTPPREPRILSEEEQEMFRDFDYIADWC

[10] = target: T2, Serine/threonine-protein kinase D1 (Homo sapiens) (UniProt Q15139); test: Inhibition of PKD1 assessed as residual activity at 10 uM
T2 sequence (whole entry): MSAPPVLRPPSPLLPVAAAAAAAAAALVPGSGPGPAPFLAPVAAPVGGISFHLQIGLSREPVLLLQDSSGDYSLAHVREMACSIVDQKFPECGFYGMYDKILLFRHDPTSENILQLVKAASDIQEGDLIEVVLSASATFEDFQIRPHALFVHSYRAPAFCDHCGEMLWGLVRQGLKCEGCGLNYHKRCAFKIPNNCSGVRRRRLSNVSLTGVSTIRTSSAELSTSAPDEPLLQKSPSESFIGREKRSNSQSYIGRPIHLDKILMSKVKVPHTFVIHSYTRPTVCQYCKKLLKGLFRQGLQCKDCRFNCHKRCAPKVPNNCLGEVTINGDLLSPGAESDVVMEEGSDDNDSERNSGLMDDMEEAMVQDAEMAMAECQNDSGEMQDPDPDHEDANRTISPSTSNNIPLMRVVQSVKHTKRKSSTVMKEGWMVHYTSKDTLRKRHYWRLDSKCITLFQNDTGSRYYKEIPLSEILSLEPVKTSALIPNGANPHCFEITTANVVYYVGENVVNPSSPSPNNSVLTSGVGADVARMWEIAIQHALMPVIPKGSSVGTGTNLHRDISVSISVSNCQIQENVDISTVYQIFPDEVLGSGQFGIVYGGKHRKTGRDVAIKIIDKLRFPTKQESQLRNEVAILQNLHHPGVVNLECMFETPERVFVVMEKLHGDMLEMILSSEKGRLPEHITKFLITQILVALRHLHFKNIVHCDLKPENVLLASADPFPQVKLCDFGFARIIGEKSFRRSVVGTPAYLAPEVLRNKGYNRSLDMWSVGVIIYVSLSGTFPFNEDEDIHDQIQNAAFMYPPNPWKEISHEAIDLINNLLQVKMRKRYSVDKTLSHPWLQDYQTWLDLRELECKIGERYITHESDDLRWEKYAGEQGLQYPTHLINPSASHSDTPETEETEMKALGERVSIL

[11] = target: Ribosomal protein S6 kinase beta-1 (Homo sapiens) (UniProt P23443); test: Inhibition of S6K1 assessed as residual activity at 1 uM
Sequence of Ribosomal protein S6 kinase beta-1 (Homo sapiens) (P23443 whole entry, looked up): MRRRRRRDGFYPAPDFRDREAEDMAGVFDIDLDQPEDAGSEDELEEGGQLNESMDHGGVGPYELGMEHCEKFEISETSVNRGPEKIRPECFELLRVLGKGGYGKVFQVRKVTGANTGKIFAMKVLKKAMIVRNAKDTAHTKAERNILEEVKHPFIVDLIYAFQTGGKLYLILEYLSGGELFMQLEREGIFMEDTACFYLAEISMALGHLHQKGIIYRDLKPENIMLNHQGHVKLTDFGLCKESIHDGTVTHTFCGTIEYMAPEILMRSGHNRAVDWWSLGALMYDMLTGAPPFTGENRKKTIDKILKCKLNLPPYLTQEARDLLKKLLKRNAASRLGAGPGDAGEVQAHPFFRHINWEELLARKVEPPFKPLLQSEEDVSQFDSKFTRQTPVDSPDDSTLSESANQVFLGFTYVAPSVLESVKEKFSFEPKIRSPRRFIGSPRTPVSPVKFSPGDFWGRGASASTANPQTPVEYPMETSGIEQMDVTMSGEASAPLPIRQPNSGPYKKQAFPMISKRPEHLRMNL

Which Activity [1] does the source give for `O=C(Nc1cccnc1)c1cc(-c2ccnc(F)c2)ccc1OCc1ccccc1` here?
Its Activity is 26%.

And the Activity [2]?
The Activity was 31%.

And the Activity [3]?
Its Activity is 19%.

And the Activity [4]?
Its Activity is 67%.

What about the Activity [5] of the same molecule?
The Activity was 59%.

And the Activity [6]?
The Activity was 118%.

What about the Activity [7] of the same molecule?
The Activity was 51%.

And the Activity [8]?
The Activity was 26%.

What about the Activity [9] of the same molecule?
Its Activity is 79%.

What about the Activity [10] of the same molecule?
The Activity was 76%.

And the Activity [11]?
The Activity was 101%.
